Values after ≈ are worked out from the molar mass of the structure shown. Active and inactive are the calls of the source. No cut-off for these calls is given here.
Assays:
[1] = Stability of the compound in simulated gastric fluid assessed as retention time by micellar liquid chromatography; format: physicochemical; conditions: simulated gi fluid
[2] = Stability of the compound in 0.1 M SDS-0.01 M 7.5% (v/v) 1-propanol-NaH2PO4/H3PO4 assessed as compound recovery at 3.5 x 10^-7 mol/ml by micellar liquid chromatography; format: physicochemical
Method in brief: (§1)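 Recovery: N1-acyl compounds were spiked at 7.5 x 10^-9, 6 x 10^-8 and 3.5 x 10^-7 mol/mL (ten replicates each) into pH 1.2 and 6.8 buffers, SGF and SIF. Analysis used MLC with 0.1 M SDS–7.5% 1-propanol–0.01 M NaH2PO4/H3PO4 pH 3.0, at 1 mL/min, 25 °C and 276 nm. Recovery was calculated against working standards.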

[3] = Stability of the compound in 0.1 M SDS-0.01 M 7.5% (v/v) 1-propanol-NaH2PO4/H3PO4 assessed as compound recovery at 6 x 10^-8 mol/ml by micellar liquid chromatography; format: physicochemical; method in brief: as §1
[4] = Stability of the compound in 0.1 M SDS-0.01 M 7.5% (v/v) 1-propanol-NaH2PO4/H3PO4 assessed as compound recovery at 7.5 x 10^-9 mol/ml by micellar liquid chromatography; format: physicochemical; method in brief: as §1
[5] = Octanol-water partition coefficient, log P of the compound by RP-HPLC analysis; format: physicochemical
Method in brief: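 RP-HPLC lipophilicity: isocratic buffer pH 5.5–MeOH, 30–75% MeOH in 5% steps. Three injections per compound and five per standard at each ratio. log k' = log(tR − t0)/t0 was computed from retention times.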

[6] = Half life in human plasma; format: ADME, cell-free
Method in brief: (§2)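 Stability in human plasma was followed by micellar LC, with allopurinol tracked as product. Pseudo-first-order kinetics gave t1/2 or kobs.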

[7] = Drug degradation in buffer at 37 degC at pH 6.8 after 3 hrs in presence of pancreatin; format: physicochemical; conditions: buffer with pancreatin, read-out: Drug degradation
Method in brief: (§3)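 Compounds came from DMSO stocks of 1.0 x 10^-4 mol/mL. They were incubated at 37 °C in buffer pH 1.2 or SGF (pepsin) for 1 h, and in buffer pH 6.8 or SIF (pancreatin) for 3 h. Samples were analysed by micellar LC. Percent degradation was reported; kinetics were treated as pseudo-first-order.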

[8] = Drug degradation in simulated intestinal fluid at 37 degC after 3 hrs; format: physicochemical; conditions: read-out: Drug degradation; method in brief: as §3
[9] = Drug degradation in 3.5% H2O2 assessed as allopurinol formation; format: physicochemical
[10] = Drug degradation in simulated gastric fluid at 37 degC after 1 hr; format: physicochemical; conditions: read-out: Drug degradation; method in brief: as §3
[11] = Drug degradation in 0.1 M HCl assessed as allopurinol formation at 1 mg/ml at 90 degC; format: physicochemical; conditions: buffer
[12] = Drug degradation in 0.1 M NaOH assessed as allopurinol formation at 1 mg/ml at 90 degC; format: physicochemical
[13] = tested on: Plasma; test: Metabolic stability of the compound in human plasma; format: ADME, cell-free; method in brief: as §2
[14] = Intrinsic solubility of the compound in standard phosphate buffer at pH 6.8 at 37 degC after 24 hrs by shake-flask method; format: physicochemical; conditions: read-out: Intrinsic_solubility
Method in brief: (§4)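 Shake-flask intrinsic solubility: solid compound was added to phosphate buffer until excess remained undissolved. The thermostated saturated solution was shaken for 24 h to reach equilibrium, at 25 °C and at 37 °C.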

[15] = Intrinsic solubility of the compound in standard phosphate buffer at pH 6.8 at 25 degC after 24 hrs by shake-flask method; format: physicochemical; conditions: read-out: Intrinsic_solubility; method in brief: as §4
[16] = Drug degradation in buffer at 37 degC at pH 1.2 after 1 hr
[17] = tested on: Trypanosoma cruzi; test: Antimicrobial activity against Trypanosoma cruzi RA amastigotes infected in African green monkey Vero cells assessed as growth inhibition after 72 hrs by Giemsa staining-based light microscopy; format: functional, organism-based
Method in brief: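 Vero cells irradiated at 2000 rads, seeded on coverslips and infected with bloodstream trypomastigotes of RA strain at 5:1 parasite:cell for 24 h. Free parasites were washed off and cultures incubated 72 h with compound, 0.5–50 range, triplicate, at 37 °C in 5% CO2. Vehicle 0.5% DMSO. Coverslips were methanol-fixed and Giemsa-stained. Infection rate and amastigotes per cell (100 infected cells) were read by light microscopy. IC50 estimated from percentage infection.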

[18] = tested on: Trypanosoma cruzi; test: Antimicrobial activity against Trypanosoma cruzi RA amastigotes infected in African green monkey Vero cells assessed as growth inhibition at 1 ug/ml after 72 hrs by Giemsa staining-based light microscopy; format: functional, organism-based
Method in brief: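 RA-strain bloodstream trypomastigotes infected irradiated Vero cells (2000 rads) on coverslips at a 5:1 parasite:cell ratio for 24 h. Cells were washed, then exposed to 1 ug/mL compound for 72 h at 37 °C in 5% CO2. Coverslips were fixed in methanol and Giemsa-stained. Infected cells were scored by light microscopy against untreated infected cultures.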

[19] = tested on: Trypanosoma cruzi; test: Antimicrobial activity against blood stream form of Trypanosoma cruzi RA assessed as growth inhibition at 1 to 70 ug/ml after 24 hrs by Neubauer chamber counting analysis; format: functional, organism-based
Method in brief: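 RA-strain bloodstream trypomastigotes were enriched from infected-mouse blood at peak parasitemia. They were used at 1.5 x 10^6/mL in RPMI 1640 with 10% FCS. Parasites were exposed for 24 h at 37 °C in 5% CO2 to 0–70 ug/mL compound from 40 mM DMSO stocks (final DMSO <0.5%). 0.5% DMSO served as negative control. Surviving parasites were counted by Neubauer chamber. Three independent experiments, each in triplicate.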

[20] = Stability of the compound in simulated intestinal fluid assessed as retention time by micellar liquid chromatography; format: physicochemical; conditions: simulated gi fluid
[21] = Stability of the compound in buffer at 37 degC at pH 6.8 after 3 hrs in presence of pancreatin; format: ADME; conditions: pH 6.8, 3 h; method in brief: as §3
[22] = Stability of the compound in simulated intestinal fluid at 37 degC after 3 hrs; format: physicochemical; conditions: simulated gi fluid; method in brief: as §3
[23] = Stability of the compound in buffer at 37 degC at pH 1.2 after 1 hr in presence of pepsin; format: ADME; conditions: isolated protein, pH 1.2, 1 h; method in brief: as §3
[24] = Stability of the compound in simulated gastric fluid at 37 degC after 1 hr; format: physicochemical; conditions: simulated gi fluid; method in brief: as §3
[25] = Dissociation constant, pKa of the compound at 25 degC; format: physicochemical
Method in brief: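 pKa computed with ACDpKa software. Only for the parent drug was it checked against a pH-solubility profile at 25 °C.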

[26] = Drug degradation in 0.1 M NaOH at 1 mg/ml at 90 degC after 16 hrs; format: physicochemical
Method in brief: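 Compound at 1 mg/mL was heated in 0.1 M NaOH at 90 °C for 16 h. Percent degradation was quantified by micellar liquid chromatography.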

[27] = Stability of the compound in 0.05 M SDS-0.01 M NaH2PO4/H3PO4 assessed as compound recovery at 6 x 10^-8 mol/ml by micellar liquid chromatography; format: physicochemical
Method in brief: (§5)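 Analytical recovery. Standards at 7.5 × 10⁻⁹, 6 × 10⁻⁸ and 3.5 × 10⁻⁷ mol/mL, ten replicates each, were spiked into pH 1.2 and pH 6.8 buffers and into SGF and SIF. They were analysed by MLC with mobile phase 0.05 M SDS–0.01 M NaH2PO4/H3PO4 pH 3.0 at 1.25 mL/min, 25 °C, detection at 250 nm. Recovery was found concentration relative to working standards.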

[28] = Stability of the compound in 0.05 M SDS-0.01 M NaH2PO4/H3PO4 assessed as compound recovery at 3.5 x 10^-7 mol/ml by micellar liquid chromatography; format: physicochemical; method in brief: as §5
[29] = Stability of the compound in 0.05 M SDS-0.01 M NaH2PO4/H3PO4 assessed as compound recovery at 7.5 x 10^-9 mol/ml by micellar liquid chromatography; format: physicochemical; method in brief: as §5
[30] = Cytotoxicity against mouse splenocytes assessed as cell viability at 50 times IC50 after 32 hrs by Alamar Blue assay; format: cell-based; conditions: splenocyte
Method in brief: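 Viability was read by Alamar Blue and expressed as percent of untreated control. Two experiments, each in duplicate.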

SMILES | Retention_time [1] [min] | Drug recovery [2] [%] | Drug recovery [3] [%] | Drug recovery [4] [%] | logP [5] | Stability [13] | solubility thermodynamic at 24 h [14] [µg/mL] | solubility thermodynamic at 24 h [15] [µg/mL] | growth inhibition (GI) [18] | growth inhibition (GI) [19] | other results
CCC(=O)n1ncc2c(O)ncnc21 | 4 | 103.18 | 103.09 | 99.74 | 1.22 | Unstable | > 65 | > 65 | – | – | half-life [6]: 9.5 min; metabolised at 3 h [7]: 100%; degraded at 3 h [8]: 100%; Stability [9]: Unstable; degraded at 1 h [10]: 32%; Stability [11]: Unstable; Stability [12]: Unstable; metabolised at 1 h [16]: 30.3%
CCCC(=O)n1ncc2c(=O)[nH]cnc21 | – | – | – | – | – | – | – | – | Active | inactive | IC50 [17]: 11.3 µM; inhibition [17]: Dose-dependent effect
O=C(Cn1ccnc1[N+](=O)[O-])NCc1ccccc1 | – | – | – | – | – | – | – | – | Active | – | –
CC(=O)n1ncc2c(=O)[nH]cnc21 | – | – | – | – | – | – | – | – | – | inactive | –
CCCc1nc2n[nH]cc2c(=O)[nH]1 | – | 100.27 | 99.59 | 101.17 | 1.14 | 100% | 2560 (≈ 14.4 mM) | 2070 (≈ 11.6 mM) | – | – | Retention_time [20]: 7.8 min; Stability [21]: Stable; Stability [22]: Stable; Stability [23]: Stable; Stability [24]: Stable
CC(=O)n1ncc2c(O)ncnc21 | 3 | 99.04 | 102.42 | 98.03 | 0.4 | Unstable | > 65 | > 65 | – | – | half-life [6]: 8.4 min; metabolised at 3 h [7]: 100%; degraded at 3 h [8]: 100%; Stability [9]: Unstable; degraded at 1 h [10]: 18.9%; Stability [11]: Unstable; Stability [12]: Unstable; metabolised at 1 h [16]: 17.1%
CCc1nc(O)c2c[nH]nc2n1 | – | 97.78 | 97.07 | 101.19 | 0.52 | 100% | 940 (≈ 5.73 mM) | 710 (≈ 4.32 mM) | Active | inactive | Retention_time [20]: 4.7 min; Stability [21]: Stable; Stability [22]: Stable; Stability [23]: Stable; Stability [24]: Stable
Oc1ncnc2[nH]ncc12 [ALLOPURINOL] | 2.4 | 97.54 | 98.55 | 102.4 | – | 100% | 900 (≈ 6.61 mM) | 490 (≈ 3.6 mM) | Active | – | pKa [25]: 9.7; Stability [26]: Stable; Retention_time [20]: 2.6 min; Drug recovery [27]: 98.85%; Drug recovery [28]: 100.17%; Drug recovery [29]: 97.37%; Activity [30]: Non-toxic; IC50 [17]: 9.62 µM; inhibition [17]: Dose-dependent effect
CCCc1nc(O)c2c[nH]nc2n1 | – | – | – | – | – | – | – | – | – | inactive | –
CCCC(=O)n1ncc2c(O)ncnc21 | 7.7 | 100.3 | 101.42 | 103.11 | 1.99 | Unstable | > 65 | > 65 | – | – | half-life [6]: 6.1 min; metabolised at 3 h [7]: 100%; degraded at 3 h [8]: 100%; Stability [9]: Unstable; degraded at 1 h [10]: 26.5%; Stability [11]: Unstable; Stability [12]: Unstable; Activity [30]: Non-toxic; metabolised at 1 h [16]: 27%
CCC(=O)n1ncc2c(=O)[nH]cnc21 | – | – | – | – | – | – | – | – | – | inactive | –

Source: ChEMBL document CHEMBL2434933, “Synthesis, physicochemical properties of allopurinol derivatives and their biological activity against Trypanosoma cruzi” (Eur J Med Chem, 2013)
